From ChEMBL document CHEMBL3804777, “Identification and Preclinical Pharmacology of BMS-986104: A Differentiated S1P1 Receptor Modulator in Clinical Trials” (ACS Med Chem Lett, 2016)
Blank lines part the entries; values can stand above or below the molecule they belong to. The source made the active and inactive calls. The rule behind the calls is not given here.

Columns and labels:
[1] = Drug metabolism in BALB/c mouse whole blood assessed as whole blood phosphate area ratio at 10 uM after 4 hrs by LC/MS/MS analysis; assay type: ADME, tissue-based
Summary of the method: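 Mouse whole blood incubated with the amino-alcohol prodrug; phosphorylated product measured by LC/MS/MS after 4 h to give the relative extent of phosphate ester formation.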

Mus musculus [2] = assay: Reduction of blood lymphocyte level in BALB/c mouse at 1 mg/kg administered through oral gavage after 24 hrs by hematology analysis; assay type: functional; parameters: scale not given: the % may be the effect or the level left
Summary of the method: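 Mice given a single oral 1 mg/kg dose; circulating lymphocytes counted 24 h later as the pharmacodynamic marker.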

Mus musculus [3] = assay: Reduction in B220 gene expression in SCID mouse with CD45RBhiCD4+ T-cell transfer-induced colitis model of inflammatory bowel disease at 5 mg/kg, po dosed every other day for 5 weeks by RT-PCR method; assay type: functional; details: 840 h
Summary of the method: (§1)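 CD45RBhiCD4+ T-cell transfer colitis in mice; oral alternate-day dosing for 5 weeks, compared with vehicle. Read-outs: body weight, colon length, histological colon inflammation and tissue damage, and colon gene expression by RT-PCR (IFN-γ, IL-2, CD4, B220, CD11b, Fcgr4, Ifit1, OASL2).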

Mus musculus [4] = assay: Reduction in lymphocyte level in BALB/c mouse assessed as blood lymphocyte level at 10 mg/kg, po after 24 hrs by hematology analysis (reference value: 5.13 to 8.02 10^3/mm3); assay type: functional
Mus musculus [5] = assay: Reduction in body weight loss in SCID mouse with CD45RBhiCD4+ T-cell transfer-induced colitis model of inflammatory bowel disease at 1 mg/kg, po dosed daily for 5 weeks; assay type: functional, organism-based
Summary of the method: (§2)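 CD45RBhiCD4+ T-cell transfer colitis in mice; oral dosing at 1 mg/kg/day for 5 weeks, compared with vehicle. Read-outs: body weight, colon length, and colon gene expression by RT-PCR (IFN-γ, IL-2, CD4, B220, CD11b, Fcgr4, Ifit1, OASL2).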

Mus musculus [6] = assay: Pulmonary toxicity in BALB/c mouse assessed as BAL protein levels at 0.5 mg/kg, po after 24 by hematology analysis (reference value: 8.2 to 8.3 mg/dL); assay type: organism-based; details: in vivo
Mus musculus [7] = assay: Reduction in IL2 gene expression in SCID mouse with CD45RBhiCD4+ T-cell transfer-induced colitis model of inflammatory bowel disease at 5 mg/kg, po dosed every other day for 5 weeks by RT-PCR method; assay type: functional; details: 840 h; summary of the method: as §1
Mus musculus [8] = assay: Reduction in Ifit1 gene expression in SCID mouse with CD45RBhiCD4+ T-cell transfer-induced colitis model of inflammatory bowel disease at 5 mg/kg, po dosed every other day for 5 weeks by RT-PCR method; assay type: functional; details: 840 h; summary of the method: as §1
Mus musculus [9] = assay: Reduction in IFNgamma gene expression in SCID mouse with CD45RBhiCD4+ T-cell transfer-induced colitis model of inflammatory bowel disease at 5 mg/kg, po dosed every other day for 5 weeks by RT-PCR method; assay type: functional; details: 840 h; summary of the method: as §1
Mus musculus [10] = assay: Reduction in OASL2 gene expression in SCID mouse with CD45RBhiCD4+ T-cell transfer-induced colitis model of inflammatory bowel disease at 5 mg/kg, po dosed every other day for 5 weeks by RT-PCR method; assay type: functional; details: 840 h; summary of the method: as §1
Mus musculus [11] = assay: Reduction in CD11b gene expression in SCID mouse with CD45RBhiCD4+ T-cell transfer-induced colitis model of inflammatory bowel disease at 5 mg/kg, po dosed every other day for 5 weeks by RT-PCR method; assay type: functional; details: 840 h; summary of the method: as §1
Mus musculus [12] = assay: Reduction in Fcgr4 gene expression in SCID mouse with CD45RBhiCD4+ T-cell transfer-induced colitis model of inflammatory bowel disease at 5 mg/kg, po dosed every other day for 5 weeks by RT-PCR method; assay type: functional; details: 840 h; summary of the method: as §1
Mus musculus [13] = assay: Reduction in lymphocyte level in BALB/c mouse assessed as blood lymphocyte level at 30 mg/kg, po after 24 hrs by hematology analysis (reference value: 5.13 to 8.02 10^3/mm3); assay type: functional
Mus musculus [14] = assay: Pulmonary toxicity in BALB/c mouse assessed as BAL protein levels at 10 mg/kg, po after 24 by hematology analysis (reference value: 8.2 to 8.3 mg/dL); assay type: organism-based; details: in vivo
Mus musculus [15] = assay: Pulmonary toxicity in BALB/c mouse assessed as BAL protein levels at 30 mg/kg, po after 24 by hematology analysis (reference value: 8.2 to 8.3 mg/dL); assay type: organism-based; details: in vivo
Mus musculus [16] = assay: Induction of colon length shortening in SCID mouse with CD45RBhiCD4+ T-cell transfer-induced colitis model of inflammatory bowel disease at 1 mg/kg, po dosed daily for 5 weeeks; assay type: functional, organism-based; summary of the method: as §2
Mus musculus [17] = assay: Reduction in lymphocyte level in BALB/c mouse assessed as blood lymphocyte level at 0.5 mg/kg, po after 24 hrs by hematology analysis (reference value: 5.13 to 8.02 10^3/mm3); assay type: functional
Mus musculus [18] = assay: Reduction in CD4 gene expression in SCID mouse with CD45RBhiCD4+ T-cell transfer-induced colitis model of inflammatory bowel disease at 5 mg/kg, po dosed every other day for 5 weeks by RT-PCR method; assay type: functional; details: 840 h; summary of the method: as §1
Heart [19] = assay: Toxicity in guinea pig heart assessed as reduction in ventricular rate at 100 nM after 10 mins by ECG analysis; assay type: tissue-based, Cavia porcellus, Cardiac ventricle; details: 0.1 µM
Summary of the method: (§3)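 Isolated guinea pig hearts perfused with the phosphate at the stated concentrations; ventricular rate and atrioventricular conduction (third-degree AV block) monitored.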

Heart [20] = assay: Toxicity in guinea pig heart assessed as third degree AV block at 300 nM after 10 mins by ECG analysis; assay type: tissue-based, Cavia porcellus; details: 0.3 µM; summary of the method: as §3

Compound: CCCCCCC1CCc2cc(C3CCC(N)(CO)C3)ccc2C1 (stereo in doubt; 3f)
- Activity (Mus musculus [2]): 80%
- Ratio [1]: 0.6

Compound: CCCCCCCCc1ccc(CCC(N)(CO)CO)cc1 [FINGOLIMOD]
- inhibition in vivo at 5 mg/kg (Mus musculus [3]): 55%
- Activity (Mus musculus [4]): 0.92 ×10³ /mm3
- inhibition (Mus musculus [5]): Active
- Activity (Mus musculus [6]): 7.5 mg/dL
- inhibition in vivo at 5 mg/kg (Mus musculus [7]): 68%
- inhibition in vivo at 5 mg/kg (Mus musculus [8]): 16%
- inhibition in vivo at 5 mg/kg (Mus musculus [9]): 30%
- inhibition in vivo at 5 mg/kg (Mus musculus [10]): 7%
- inhibition in vivo at 5 mg/kg (Mus musculus [11]): 45%
- inhibition in vivo at 5 mg/kg (Mus musculus [12]): 25%
- Activity (Mus musculus [13]): 0.29 ×10³ /mm3
- Activity (Mus musculus [14]): 34.2 mg/dL
- Activity (Mus musculus [15]): 71 mg/dL
- Activity (Mus musculus [16]): Active
- Activity (Mus musculus [17]): 1.28 ×10³ /mm3
- inhibition in vivo at 5 mg/kg (Mus musculus [18]): 60%

Compound: CCc1cc(/C(C)=N/OCc2ccc(C3CCCCC3)c(C(F)(F)F)c2)ccc1CN1CC(C(=O)O)C1 [SIPONIMOD]
- Activity (Heart [19]): Toxic
- Activity (Heart [20]): Toxic

Second part, led by results:

- Ratio [1]: 0.03
Compound: CCCCCCC1CCc2cc(C3CCC(N)(CO)C3)ccc2C1 (stereo in doubt; 3e)

- Ratio [1]: 0.02
Compound: CCCCCCC1CCc2cc(C3CCC(N)(CO)C3)ccc2C1 (stereo in doubt; 3g)

- Ratio [1]: 0.17
Compound: CCCCCCC1CCc2cc(C3CCC(N)(CO)C3)ccc2C1 (stereo in doubt; 3h)
- Activity (Mus musculus [2]): 60%
